What was measured:
ISF Aβ = assay: in vivo microdialysis of ISF Aβ during isoflurane anesthesia; set-up: species or system mouse; details: first 3 h of isoflurane anesthesia, n = 4, not significant, P = 0.135
LRP1 = LRP1 protein levels in brain tissue; format: in vivo, mouse; details: after XR9576 administration; n = 9/group; P = 0.35
ISF Aβ40 = assay: baseline ISF Aβ40 in hippocampus measured with calibrated Aβ40 MIE; format: in vivo, APP/PS1 mice; details: 60 min after XR9576 80 mg/kg; n = 8; mean ± SEM; control mice 99.12 ± 19.28 (n = 15); P = 0.008
[1] = tested on: mRNA of genes related to APP processing or Aβ clearance; assay: qRT-PCR of APP processing and Aβ clearance genes in brain; format: in vivo, mouse; details: 2 h after 80 mg/kg i.v.; cortex; n = 6/group; P = 0.08-0.94
Outline: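 3-month-old mice received the Pgp inhibitor (80 mg/kg i.v.) or vehicle (5% dextrose) and were killed 2 h later. Cortical total RNA was reverse transcribed and run by SYBR Green qPCR with dissociation-curve checks. Genes were APP, PSEN1/2, nicastrin, APH-1, BACE1, ADAM10/17, Pgp, LRP1, IDE, NEP, MMP2 and MMP9. Levels were derived by ΔΔCt against mouse GAPDH and compared by t tests corrected for multiple comparisons.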

[2] = Compound E and XR9576 levels in brain tissue; format: in vivo, mouse; details: LC-MS
Outline: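 Brain hemispheres were homogenised by shaking with a steel ball (5 min, 20 Hz) in 45% methanol/45% acetonitrile/8% water/2% formic acid containing 1 µM internal standard, at 200 mg/ml. Extracts were centrifuged, filtered (0.8 µm) and run on capillary LC-MS (PLRPS column; water/acetonitrile gradient with 0.1% formic acid). Levels were quantified from internal-standard-normalised peak areas against an external curve prepared in control mouse brain extract.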

P-glycoprotein (Pgp) = details: rodents; ref Bankstahl et al., 2008; cited from earlier work

In the case of `FC(F)OC(Cl)C(F)(F)F` (stereo not shown) [isoflurane], the “decrease of ISF Aβ levels” value (ISF Aβ) is reported as 14%.

In the case of `COc1cc2c(cc1OC)CN(CCc1ccc(NC(=O)c3cc(OC)c(OC)cc3NC(=O)c3cnc4ccccc4c3)cc1)CC2` [XR9576], the “LRP1 protein levels in hippocampus” value (LRP1) is reported as “did not change”, the “absolute baseline concentration of ISF Aβ40” value (ISF Aβ40) is reported as 283.9 ± 80.38 and the “mRNA expression levels in the brain” value [1] is reported as “did not find significant differences”. For the same compound, the “XR9576 level in brain tissue” value ([2]; 1 h after injection, mouse brain extract, mean ± SEM) was 533.0 ± 68.11 µM and the “time of maximum inhibition of Pgp activity after injection” value (P-glycoprotein (Pgp)) was 30 min.

With `C[C@H](NC(=O)Cc1cc(F)cc(F)c1)C(=O)N[C@H]1N=C(c2ccccc2)c2ccccc2N(C)C1=O` [Compound E] the “Compound E level in brain tissue” value ([2]; within 5 min after intraperitoneal injection (30 mg/kg)) was 395 nM.

— publication PMC4854730 (The Journal of Experimental Medicine, 2016)
